# Experimental data as given in ChEMBL document CHEMBL4118197, “The discovery and preclinical evaluation of BMS-707035, a potent HIV-1 integrase strand transfer inhibitor” (Bioorg Med Chem Lett, 2018).
# Key:
# [1] = Clearance in Sprague-Dawley rat at 1 mg/kg, iv after 4 hrs; assay type: ADME, organism-based; conditions: in vivo
# How it was run: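 Male Sprague-Dawley rats given 1 mpk IV in PEG400/ethanol (90:10); blood sampled at 5 and 30 min and 1, 2 and 4 h post-dose; clearance from plasma profile.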
# [2] = target: Human immunodeficiency virus type 1 integrase (Human immunodeficiency virus 1, UniProt Q7ZJM1); assay: Inhibition of HIV1 integrase strand transfer activity
# Chain of Human immunodeficiency virus type 1 integrase (Q7ZJM1 whole entry): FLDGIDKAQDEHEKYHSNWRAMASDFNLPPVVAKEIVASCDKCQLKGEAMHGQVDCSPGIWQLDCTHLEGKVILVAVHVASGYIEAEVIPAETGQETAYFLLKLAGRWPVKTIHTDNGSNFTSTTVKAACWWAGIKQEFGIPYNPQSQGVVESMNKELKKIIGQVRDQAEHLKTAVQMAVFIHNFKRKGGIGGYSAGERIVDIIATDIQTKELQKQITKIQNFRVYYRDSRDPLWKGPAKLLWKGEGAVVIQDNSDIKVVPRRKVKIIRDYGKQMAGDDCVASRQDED
# [3] = Aqueous solubility of the compound; assay type: physicochemical
# How it was run: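 Aqueous solubility measured at pH 2.3, 6.1, 7.3 and 8.5, in µg/mL.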
SMILES,clearance [1] [mL/min/kg],IC50 [2] [nM],solubility [3] [µg/mL]
CC1(C)OCCn2c1nc(C(=O)NCc1ccc(F)cc1S(C)(=O)=O)c(O)c2=O,6.9,6,–
CS(=O)(=O)c1cc(F)ccc1CNC(=O)c1nc2n(c(=O)c1O)CCCC21CCCC1,46,4,≤ 5
CC1(C)OCCn2c1nc(C(=O)NCc1ccc(F)c(Cl)c1)c(O)c2=O,–,3,–
O=C(NCc1ccc(F)cc1N1CCCCS1(=O)=O)c1nc2n(c(=O)c1O)CCCC21CCCC1,–,5,≤ 5
